We go through twelve compounds from ChEMBL document CHEMBL4373637, “Synthesis of bicyclic 1,4-thiazepines as novel anti-Trypanosoma brucei brucei agents” (Medchemcomm, 2019).

The test system of series [1] is Trypanosoma brucei brucei. As to the kind of experiment: Antitrypanosomal activity against Trypanosoma brucei brucei 427 assessed as parasite death at 5 uM after 24 hrs by PI-staining based flow cytometry analysis relative to control. The format is functional. An outline of the steps:
(§1)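 Bloodstream-form T. b. brucei strain 427 grown in HMI-9 with 10% FBS at 37 °C and 5% CO2. Exponential-phase parasites were seeded at 5 x 10⁵/mL and given compound from DMSO stocks, alongside 1% DMSO and nifurtimox control wells. After 24 h, aliquots were diluted into PBS with 1% glucose (pH 7.4) and propidium iodide and counted by flow cytometry (ex 488 nm). Viability (%) = 100 × cells treated / cells in DMSO control.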
For orientation: In flow cytometry, cells or beads pass a laser one at a time.

Series [2] deals with Trypanosoma brucei brucei. As to the kind of experiment: Antitrypanosomal activity against Trypanosoma brucei brucei 427 assessed as parasite death at 30 uM after 24 hrs by PI-staining based flow cytometry analysis relative to control. In kind it is functional. An outline of the steps: as §1
The nature of series [3]: Selectivity index, ratio of EC50 for mouse J774 cells to EC50 for antitrypanosomal activity against Trypanosoma brucei brucei 427. In kind it is toxicity. The conditions noted are these: read-out: Ratio EC50.
The test system of series [4] is Trypanosoma brucei brucei. Kind of series: Antitrypanosomal activity against Trypanosoma brucei brucei 427 assessed as parasite death after 24 hrs by PI-staining based flow cytometry analysis. The format is functional, organism-based. The following applies: Trypanosoma brucei, 427, 24 h. An outline of the steps:
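Bloodstream-form T. b. brucei 427, cell line 449, carrying a redox biosensor, grown in HMI-9 with 10% FBS at 37 °C and 5% CO2. Exponential-phase cells at 5 x 10^5/mL were exposed to compound for 24 h; the control was 1% DMSO. Cells were then diluted into PBS with 1% glucose (pH 7.4) and propidium iodide, and analysed by flow cytometry (ex 488 nm). Viability was expressed as % of DMSO-control cell number.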

Series [5] concerns J774. As to the kind of experiment: Cytotoxicity against mouse J774 cells assessed as reduction in cell viability after 24 hrs by WST-1 assay. In kind it is cell-based. The following applies: J774, 24 h. An outline of the steps: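 Mouse J774 macrophages grown in DMEM with 10% FCS at 37 °C and 5% CO2. Viability was read with WST-1 at 6 concentrations, in triplicate, and expressed relative to the DMSO-treated control.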

Series [6] addresses T1, Thioredoxin glutathione reductase (Echinococcus granulosus) (UniProt Q869D7).
T1 sequence (whole entry): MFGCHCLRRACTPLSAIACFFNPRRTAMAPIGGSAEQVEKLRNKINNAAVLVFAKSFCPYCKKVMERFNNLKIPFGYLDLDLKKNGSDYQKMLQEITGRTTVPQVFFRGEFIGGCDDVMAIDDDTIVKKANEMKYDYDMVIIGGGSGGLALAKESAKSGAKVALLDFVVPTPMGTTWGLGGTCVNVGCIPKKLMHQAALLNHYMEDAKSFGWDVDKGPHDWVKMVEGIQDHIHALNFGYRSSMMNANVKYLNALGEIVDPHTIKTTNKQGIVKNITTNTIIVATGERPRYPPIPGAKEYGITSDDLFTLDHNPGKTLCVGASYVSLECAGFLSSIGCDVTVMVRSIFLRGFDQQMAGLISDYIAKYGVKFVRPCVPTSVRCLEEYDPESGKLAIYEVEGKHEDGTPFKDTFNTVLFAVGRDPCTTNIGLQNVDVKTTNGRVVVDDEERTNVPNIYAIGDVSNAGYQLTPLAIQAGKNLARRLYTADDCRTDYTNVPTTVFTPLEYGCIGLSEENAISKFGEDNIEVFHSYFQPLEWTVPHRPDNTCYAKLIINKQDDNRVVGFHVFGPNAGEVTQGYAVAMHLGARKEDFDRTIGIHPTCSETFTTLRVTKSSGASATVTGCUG
As to the kind of experiment: Inhibition of wild type recombinant Echinococcus granulosus TGR at 50 uM preincubated for NADPH followed by compound addition and measured after 3 mins by spectrophotometric analysis relative to control. An outline of the steps: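 Recombinant wild-type E. granulosus TGR (1 nM) in 50 mM phosphate, 1 mM EDTA, pH 7, with 100 µM NADPH. Enzyme was preincubated for 3 min with NADPH and inhibitor at 50 µM (from a 100 mM DMSO stock). The reaction was started with 5 mM DTNB, and TNB formation was followed at 412 nm for 3 min. Runs were in duplicate, with controls lacking enzyme and lacking inhibitor.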

The test system of series [7] is Caenorhabditis elegans. As to the kind of experiment: Antiparasitic activity against Caenorhabditis elegans assessed as inhibition of parasite motility at 100 uM after 17.5 hrs by motility assay relative to control. In kind it is functional. An outline of the steps: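 About 80 synchronized L4 worms per well in K buffer with 0.015% BSA. Motility was first recorded for 30 min to set 100%. Compound was then added at 100 µM in 1% DMSO, and motility was tracked automatically for 17.5 h. Mean motility at the final time was compared with 1% DMSO control wells. Eight replicates.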

Series [8] concerns Nippostrongylus brasiliensis. As to the kind of experiment: Antiparasitic activity against Nippostrongylus brasiliensis L4 assessed as parasite death at 20 uM relative to control. In kind it is functional.

Where only a bound is given, the exact number is not on record here.

Usually EC50 stands for the concentration at which the effect is half-maximal. For orientation: inhibition means the percentage by which the read-out fell short of the control. For `O=C(OCc1c(-c2ccccc2)no[n+]1[O-])C1=C(C(=O)c2ccc(Cl)cc2)C2CSC(CS1)N2Cc1ccccc1` (stereo not drawn), the Activity in series [1] came to 89.4%; in series [2] it was 97.7%. For the same compound, the selectivity ratio in series [3] stood at 1.2. Moreover, the values for the EC50 in series [4] and in series [5] were 2.5 µM and 3.1 µM, respectively. The inhibition in series [6] was found to be 0%.

For `CCOC(=O)C1=C(C(=O)OCC)C2CSC(CS1)N2CCCC(=O)OCc1c(-c2ccccc2)no[n+]1[O-]` (stereo not drawn), the Activity is listed as 60.4% in series [1] and 97.8% in series [2]. The selectivity ratio in series [3] is greater than 71. For the same compound, the values for the concentration giving a half-maximal response (EC50) in series [4] and in series [5] were 2.8 µM and greater than 200 µM, respectively. The inhibition in series [6] stood at 0%. Also, in series [7], the inhibition at 100 µM was 22%.

Regarding `COC(=O)C1=C(C(=O)c2ccc(Cl)cc2)C2CSC(CS1)N2CCO` (stereo not drawn), the Activity amounted to 1.8% in series [1], 3.6% in series [2] and 20.6% in series [8]. Moreover, in series [6], the inhibition is 0%. For the same compound, the inhibition at 100 µM in series [7] was found to be 18%.

With `O=C(OCc1c(-c2ccccc2)no[n+]1[O-])C1=C(C(=O)OCc2c(-c3ccccc3)no[n+]2[O-])C2CSC(CS1)N2Cc1ccccc1` (stereo not drawn), the Activity in series [1] is on record as 12.2%; in series [2] it was 23.3%.

With `CCOC(=O)C1=C(C(=O)OCC)C2CSC(CS1)N2Cc1ccccc1` (stereo not drawn), the Activity was 3.5% in series [1], 98.8% in series [2] and 5.9% in series [8]. Besides, the selectivity ratio in series [3] was found to be 10. Also, the 50% effective concentration (EC50) in series [4] was found to be 18.9 µM; in series [5], 200 µM. Moreover, in series [6], the inhibition worked out at 0%. In series [7], the inhibition at 100 µM amounted to 20%.

Regarding `CCCSc1ccc2[nH]c(NC(=O)OC)nc2c1` [ALBENDAZOLE], in series [8], the Activity is 100%.

For `CCOC(=O)C1=C(C(=O)OCC)C2CSC(CS1)N2Cc1ccc(OC)cc1` (stereo not drawn), the results for the Activity in series [1], in series [2] and in series [8] were 3%, 97.7% and 13.8%, respectively. In series [3], the selectivity ratio was greater than 11. Moreover, the EC50 in series [4] was 18 µM; in series [5], greater than 200 µM. The inhibition in series [6] turned out to be 36%. Also, the inhibition at 100 µM in series [7] is 50%.

As to `CCOC(=O)C1=C(C(=O)OCC)C2CSC(CS1)N2Cc1ccc(F)cc1` (stereo not drawn), the Activity in series [1] amounted to 12.7%; in series [2], 99.4%; in series [8], 47.6%. Besides, the selectivity ratio in series [3] worked out at 3.6. In addition, the half-maximal effective concentration (EC50) in series [4] stood at 17.8 µM; in series [5] it was 64.4 µM. In addition, the inhibition in series [6] turned out to be 41%. Besides, the inhibition at 100 µM in series [7] turned out to be 26%.

With `CCOC(=O)C1=C(C(=O)OCC)C2CSC(CS1)N2Cc1ccc(Cl)cc1` (stereo not drawn), the Activity in series [1] came out at 2.4%; in series [2], 97.3%; in series [8], 17.1%. Moreover, in series [3], the selectivity ratio was greater than 25. Moreover, the half-maximal effective concentration (EC50) in series [4] was 8 µM; in series [5], greater than 200 µM. The inhibition in series [6] was determined as 0%. The inhibition at 100 µM in series [7] came to 37%.

Take `CC1CS(=O)(=O)CCN1/N=C/c1ccc([N+](=O)[O-])o1` (stereo not drawn) [NIFURTIMOX]: the selectivity ratio in series [3] is 10. Further, in series [5], the EC50 is 150 µM.

For the compound `COC(=O)C1=C(C(=O)c2ccc(Cl)cc2)C2CSC(CS1)N2Cc1ccc(OC)cc1` (stereo not drawn), the Activity is recorded as 0% in series [1], 95.9% in series [2] and 27.6% in series [8]. In addition, the selectivity ratio in series [3] came to 0.6. In addition, the EC50 in series [4] turned out to be 16.4 µM; in series [5], 9.7 µM. Further, the inhibition in series [6] came out at 29%. Moreover, the inhibition at 100 µM in series [7] turned out to be 3%.

As to `COC(=O)C1=C(C(=O)c2ccc(Cl)cc2)C2CSC(CS1)N2Cc1ccccc1` (stereo not drawn), the Activity was found to be 3.4% in series [1], 57.5% in series [2] and 20.5% in series [8]. Further, in series [6], the inhibition is 0%. For the same compound, the inhibition at 100 µM in series [7] was 51%.
